Source: PubChem (Broad Institute)
Shown is part of a subset that was picked to be rich in hits.
T cruzi growth-1 – T. cruzi intracellular proliferation inhibitors, primary screen, cell-based, beta-gal Tulahuen parasites, NIH3T3 host, luminescence; T. cruzi beta-gal in NIH3T3, GalScreen luminescence, 90 h; inhibition, % at 8.34 µM; hit rate 5.9% among 77,000;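 active = mean inhibition above about 93%, with at least 55% of replicates each passing it, limit read from the data, passing the limit was not always enough; inconclusive = only one of those two conditions holds; inactive = neither condition holds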
GASC1 inh – inhibitors of GASC-1 (KDM4C) histone demethylase, primary screen, biochemical, single concentration HTS; GST-KDM4C 2-372, H3K9me3 peptide, LANCE TR-FRET; AID 720574, 2013; Lysine-specific demethylase 4C (Homo sapiens), Q9H3R0; inhibition, % at 12.5 µM; hit rate 0.15% among 96,000;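 active = mean replicate inhibition above about 25%, with at least 55% of replicates also reaching it, limit read from the data, passing the limit was not always enough; inconclusive = only one of those two conditions met; inactive = neither condition met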
Target sequence (Q9H3R0 2-372 limits assumed): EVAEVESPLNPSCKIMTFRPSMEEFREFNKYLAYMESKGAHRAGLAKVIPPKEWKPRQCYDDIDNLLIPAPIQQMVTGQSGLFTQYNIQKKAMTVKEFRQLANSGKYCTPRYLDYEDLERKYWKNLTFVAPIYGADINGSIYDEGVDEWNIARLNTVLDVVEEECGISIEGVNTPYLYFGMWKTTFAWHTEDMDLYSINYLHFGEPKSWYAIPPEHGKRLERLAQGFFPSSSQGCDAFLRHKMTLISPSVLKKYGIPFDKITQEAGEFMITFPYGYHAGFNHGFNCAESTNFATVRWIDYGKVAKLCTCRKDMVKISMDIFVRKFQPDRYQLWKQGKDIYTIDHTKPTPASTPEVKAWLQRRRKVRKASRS
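Material: N-terminal GST-fused human GASC-1 (KDM4C) fragment, residues 2-372. Input: 10 nM enzyme. Incubation: enzyme reaction 30 min, then detection 60 min, both room temperature. Doses: one test concentration per compound. Read-out basis: inhibition from TR-FRET ratio decrease. Detection: LANCE TR-FRET, excitation 340 nm, emissions 618 and 671 nm.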
IDH1 R132H inh – inhibitors of IDH1 R132H reductase, primary screen, biochemical, plate reader, single point. Isocitrate dehydrogenase [NADP] cytoplasmic (Homo sapiens), O75874. inhibition, % at 10 µM. diaphorase/resazurin fluorescence, 60 min. hit rate 0.18% among 70,000; in the data active = inhibition above about 34%; inconclusive = no clear call, values can overlap the other calls; inactive = below about 11%
Target sequence (O75874 whole entry R132H): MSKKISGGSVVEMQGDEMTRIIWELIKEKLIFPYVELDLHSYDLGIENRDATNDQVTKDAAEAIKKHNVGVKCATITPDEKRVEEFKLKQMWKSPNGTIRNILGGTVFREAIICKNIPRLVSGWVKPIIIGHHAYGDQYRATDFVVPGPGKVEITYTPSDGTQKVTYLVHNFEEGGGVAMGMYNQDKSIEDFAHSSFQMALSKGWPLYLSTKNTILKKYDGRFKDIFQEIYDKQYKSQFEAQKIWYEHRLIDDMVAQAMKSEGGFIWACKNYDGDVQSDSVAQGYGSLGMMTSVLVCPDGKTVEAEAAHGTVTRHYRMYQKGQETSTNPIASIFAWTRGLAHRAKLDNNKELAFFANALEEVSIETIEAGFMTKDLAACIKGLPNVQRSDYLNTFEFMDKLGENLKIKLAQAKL
T cruzi growth-2 – T. cruzi intracellular proliferation inhibitors, confirmation, cell-based, NIH3T3 host, beta-gal parasite, luminescence, cherry-pick | shares compounds with T cruzi growth-1 | T. cruzi beta-gal in NIH3T3, GalScreen luminescence, 90 h | inhibition, % at 8.35 µM | hit rate 72% among 5,600;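 active = mean replicate inhibition above about 95% and at least 55% of replicates individually reaching it, limit read from the data; inconclusive = only one of the two criteria is met; inactive = neither criterion is met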
T cruzi growth-3 – inhibitors of intracellular T. cruzi replication, confirmation, NIH3T3 host cells, beta-gal parasites, cherry-pick, set 2 | inhibition, % at 2.09 µM | T. cruzi beta-gal in NIH3T3, GalScreen luminescence, 90 h | hit rate 21% among 5,600 | AID 651740, 2012 | shares compounds with T cruzi growth-1;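 active = mean inhibition above about 95%, with at least 55% of replicates also reaching it, limit read from the data; inconclusive = meets just one of the two conditions; inactive = meets neither condition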
3T3 cytotox – cytotoxicity in mouse NIH/3T3 fibroblasts, confirmation, cytotoxicity control for T. cruzi proliferation inhibitor project, cell-based, cherry-pick, single point; shares compounds with T cruzi growth-1; NIH/3T3 viability, CellTiter-Glo ATP luminescence, 90 h; cytotoxicity (signal decrease), % at 8.35 µM; hit rate 14% among 5,600; AID 651742, 2012;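 active = mean signal decrease across replicates above about 35% based on untreated-well scatter, with enough replicates individually passing, limit read from the data; inconclusive = no rule stated though some were filed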
3T3 cytotox 2 – NIH/3T3 fibroblast cytotoxicity, confirmation, cytotoxicity control, cell-based, cherry-pick, single point, set 2. NIH/3T3 viability, CellTiter-Glo ATP luminescence, 90 h. shares compounds with T cruzi growth-1. AID 651744, 2012. inhibition, % at 24.9 µM. hit rate 56% among 5,600;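 active = mean loss of cell viability signal at or above a set limit, and enough replicates individually reaching it; inconclusive = meets only the mean limit or only the replicate share; inactive = meets neither condition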
A number is an active result; – = inactive; ? = inconclusive; · = no result given.

SMILES | T cruzi growth-1 | GASC1 inh | IDH1 R132H inh | T cruzi growth-2 | T cruzi growth-3 | 3T3 cytotox | 3T3 cytotox 2
CS(=O)(=O)N1[C@H](CO)[C@H](c2ccc(C#Cc3cccc(F)c3)cc2)[C@@H]1C#N | – | – | · | · | · | · | ·
CC(C)C(=O)Nc1ccc2c(c1)C(=O)N(C)[C@H]1CC[C@H](CC(=O)NCc3ccccc3)O[C@@H]1CO2 | 103 | – | · | 98 | – | – | –
C[C@@H]1CN([C@H](C)CO)S(=O)(=O)c2ccc(C#CCN(C)C)cc2O[C@@H]1CN(C)Cc1ccccn1 | – | – | – | · | · | · | ·
Cc1sc2ncnc(SCC(=O)c3ccc4ccccc4c3)c2c1C | · | · | – | · | · | · | ·
COc1ccc([N+](=O)[O-])cc1NC(=O)C(CC(C)C)N1C(=O)c2ccccc2C1=O (stereo unspecified) | · | · | – | · | · | · | ·
CN1c2ccc(-c3ccccc3)cc2[C@H]2[C@H](CCN2C(=O)c2ccccc2)[C@H]1CO | – | – | · | · | · | · | ·
C[C@H](CO)N1C[C@H](C)[C@H](CN(C)Cc2ccccn2)Oc2cc(C#C[C@@H](C)O)ccc2S1(=O)=O | – | – | – | · | · | · | ·
O=c1oc2ccccc2c2c1ncn2CCN1CCCC1 | · | · | – | · | · | · | ·
C/C=C/c1ccc2c(c1)O[C@@H](CN(C)Cc1cccnc1)[C@H](C)CN([C@H](C)CO)S2(=O)=O | 107.5 | – | – | – | – | 51.8 | 65.0
COCC#Cc1ccc([C@H]2[C@H](CO)N3CCCCN(Cc4cccnc4)C[C@@H]23)cc1 | 102.2 | – | · | 100.9 | – | – | –
C[C@@H]1CCCCO[C@@H](CN(C)S(=O)(=O)c2cccs2)[C@@H](C)CN([C@H](C)CO)C(=O)c2cc(NS(=O)(=O)c3ccc(F)cc3)ccc2O1 | – | – | · | · | · | · | ·
C[C@@H]1CCCCO[C@@H](CN(C)Cc2ccc(Cl)c(Cl)c2)[C@H](C)CN([C@H](C)CO)C(=O)c2cc(NC(=O)c3ccccc3)ccc2O1 | · | – | · | · | · | · | ·
COC(=O)c1cc2c(N)c(C(=O)OC)sc2nc1C(OC)OC | · | · | – | · | · | · | ·
O=C(CCN1C(=O)C2C3C=CC(C4CC34)C2C1=O)Nc1ccc(F)cc1 (stereo unspecified) | · | · | – | · | · | · | ·
COC(=O)c1ccccc1NC(=O)COc1cc(C)ccc1C(C)C | · | · | – | · | · | · | ·
Cc1cccc(N(CC(=O)Nc2ccc(Cl)c(Cl)c2)S(C)(=O)=O)c1 | · | · | – | · | · | · | ·
Cc1ccccc1S(=O)(=O)N1CC[C@@H]2[C@@H](CO)Nc3ccc(-c4cccc(F)c4)cc3[C@@H]21 | 98 | – | · | 104 | 112 | 59 | 106
COc1ccc(C#Cc2ccc3c(c2)[C@]2(C(=O)N3)[C@H](C(=O)O)[C@H]3C(=O)O[C@H](c4ccccc4)[C@H](c4ccccc4)N3[C@@H]2c2ccc(O)cc2)cc1 | · | · | – | · | · | · | ·
COc1ccccc1NC(=O)CN(c1ccc(F)cc1)S(C)(=O)=O | · | · | – | · | · | · | ·
C[C@H](CO)N1C[C@H](C)[C@H](CN(C)Cc2ccccc2)Oc2cc(-c3ccccc3)ccc2S1(=O)=O | 113 | – | – | 105 | – | – | 106
CCn1c(SCC(=O)Nc2ccc(Cl)cc2C)nnc1-c1ccncc1 | · | · | – | · | · | · | ·
CSc1ccccc1NC(=O)CSc1nnnn1-c1ccccc1C | · | · | – | · | · | · | ·
COC(=O)C1=CO[C@@H](O[C@@H]2O[C@H](CO)[C@@H](O)[C@H](O)[C@H]2O)[C@@H]2[C@@H](C)[C@@H](OC(=O)/C=C/c3ccc(O)cc3)[C@@H](O)[C@H]12 | · | · | – | · | · | · | ·
CC(C)NC(=O)Nc1ccc2c(c1)C(=O)N([C@H](C)CO)C[C@@H](C)[C@H](CN(C)S(=O)(=O)c1ccc(Cl)cc1)OCCCC[C@@H](C)O2 | – | – | – | · | · | · | ·
CS(=O)(=O)N1[C@@H](C#N)[C@@H](c2ccc(C#CC3CCCCC3)cc2)[C@@H]1CO | – | – | · | · | · | · | ·
SMILES | T cruzi growth-1 | GASC1 inh | IDH1 R132H inh | T cruzi growth-2 | T cruzi growth-3 | 3T3 cytotox | 3T3 cytotox 2
COc1ccc(NC(=O)Nc2ccc3c(c2)C(=O)N([C@H](C)CO)C[C@H](C)[C@H](CN(C)Cc2ccc(Cl)c(Cl)c2)OCCCC[C@H](C)O3)cc1 | 126 | – | – | 95 | 114 | – | –
C[C@@H]1CCCCO[C@H](CN(C)C(=O)Nc2cccc3ccccc23)[C@@H](C)CN([C@H](C)CO)C(=O)c2cc(NC(=O)Nc3ccc(F)cc3)ccc2O1 | – | – | · | · | · | · | ·
O=C(C[C@@H]1CC[C@H]2[C@@H](COC[C@@H](O)CN2Cc2ccc(Oc3ccccc3)cc2)O1)N1CCOCC1 | – | – | · | · | · | · | ·
C[C@@H]1CN([C@@H](C)CO)S(=O)(=O)c2ccc(C3=CCCC3)cc2O[C@H]1CN(C)Cc1ccccc1F | 121 | – | – | 101 | 105 | – | 104
CO[C@H](CN(C)S(=O)(=O)c1cccc(Cl)c1)[C@@H](C)CN([C@H](C)CO)S(=O)(=O)c1cccc(Cl)c1 | 118.0 | – | – | – | – | – | 69.4
CCC(=O)N1CC[C@@H]2[C@H]1c1cc(-c3cccc(OC)c3)ccc1N(C)[C@H]2CO | – | – | · | · | · | · | ·
O=C(CCN1C(=O)C2C3c4ccccc4C(c4ccccc43)C2C1=O)Oc1cccc2cccnc12 (stereo unspecified) | · | · | – | · | · | · | ·
C[C@H]1CN([C@@H](C)CO)C(=O)c2cc(C#CCN(C)C)cnc2O[C@@H]1CN(C)Cc1ccc(-c2ccccc2)cc1 | 107.8 | – | – | 107.4 | – | – | 103.2
O=C(C[C@@H]1CC[C@@H]2[C@H](COC[C@H](O)CN2S(=O)(=O)c2ccc(F)cc2)O1)NCC1CCCCC1 | ? | – | · | – | – | – | –
Cc1nn(CC(O)COc2ccc(C(=O)c3ccccc3)cc2)c(C)c1Br (stereo unspecified) | · | · | – | · | · | · | ·
C[C@H](CO)N1C[C@H](C)[C@@H](CN(C)S(=O)(=O)c2ccc(Cl)cc2)Oc2ccc(NC(=O)Nc3cccc4ccccc34)cc2C1=O | · | – | – | · | · | · | ·
O=C(CSc1nc2sccc2c(=O)[nH]1)Nc1ccccc1 | · | · | – | · | · | · | ·
Cc1ccccc1S(=O)(=O)N1CC[C@H]2[C@H](CO)Nc3ccc(-c4ccc(F)cc4)cc3[C@H]21 | – | – | · | · | · | · | ·
C[C@@H]1CCCCO[C@H](CN(C)CC2CCCCC2)[C@@H](C)CN([C@H](C)CO)C(=O)c2cc(NC(=O)Nc3ccccc3)ccc2O1 | 109 | – | · | 112 | – | – | 95
CS(=O)(=O)N1[C@H](C#N)[C@H](c2ccc(C#Cc3cccc(F)c3)cc2)[C@H]1CO | ? | – | · | ? | – | – | 32
